In ChEMBL document CHEMBL2424598, “Identification and optimization of pteridinone Toll-like receptor 7 (TLR7) agonists for the oral treatment of viral hepatitis” (J Med Chem, 2013) one finds MEC, Ratio and logD data, which are given here for 45 compounds.

One may read the logD as lipophilicity at a set pH, counting ionised and neutral species. A lower logD goes with a more hydrophilic compound.

In data set [1] the target is T1, Toll-like receptor 7 (Homo sapiens) (UniProt Q9NYK1).
T1 sequence (whole entry): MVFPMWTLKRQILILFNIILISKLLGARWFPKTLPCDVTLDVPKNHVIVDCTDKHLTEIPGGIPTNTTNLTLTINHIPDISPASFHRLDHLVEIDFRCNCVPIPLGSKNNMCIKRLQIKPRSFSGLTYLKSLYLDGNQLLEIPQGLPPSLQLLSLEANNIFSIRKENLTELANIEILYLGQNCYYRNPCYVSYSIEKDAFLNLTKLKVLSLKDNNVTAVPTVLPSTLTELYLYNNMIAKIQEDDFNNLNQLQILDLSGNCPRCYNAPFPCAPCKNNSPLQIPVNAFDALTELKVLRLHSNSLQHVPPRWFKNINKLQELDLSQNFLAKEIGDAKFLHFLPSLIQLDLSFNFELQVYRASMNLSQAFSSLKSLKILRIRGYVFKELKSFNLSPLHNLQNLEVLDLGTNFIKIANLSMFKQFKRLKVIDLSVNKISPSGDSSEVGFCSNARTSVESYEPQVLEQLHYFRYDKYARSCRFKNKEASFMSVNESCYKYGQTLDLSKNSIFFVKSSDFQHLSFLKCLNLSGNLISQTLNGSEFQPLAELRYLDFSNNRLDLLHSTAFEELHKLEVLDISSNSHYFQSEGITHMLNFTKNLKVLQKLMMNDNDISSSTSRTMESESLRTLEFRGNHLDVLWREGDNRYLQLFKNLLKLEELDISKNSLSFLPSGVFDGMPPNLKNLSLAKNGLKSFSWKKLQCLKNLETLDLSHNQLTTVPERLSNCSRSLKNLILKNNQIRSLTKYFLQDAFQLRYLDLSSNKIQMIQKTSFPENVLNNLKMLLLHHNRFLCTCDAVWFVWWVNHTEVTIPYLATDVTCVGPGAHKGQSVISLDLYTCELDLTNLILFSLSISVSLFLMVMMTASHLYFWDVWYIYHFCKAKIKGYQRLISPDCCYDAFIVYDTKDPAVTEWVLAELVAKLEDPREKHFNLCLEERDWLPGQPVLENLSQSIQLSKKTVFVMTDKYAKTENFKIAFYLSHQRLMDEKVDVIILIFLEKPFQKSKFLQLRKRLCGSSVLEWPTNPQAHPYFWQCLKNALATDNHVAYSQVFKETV
The experiment in a line: Agonist activity at TLR7-mediated IFNalpha production in human PBMC assessed as minimum concentration of compound necessary to generate >3 fold of cytokine levels relative to control. The method, boiled down:
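Cryopreserved PBMCs from leukapheresis of a single healthy human donor, chosen as a consistent, robust responder to TLR7 agonist stimulation. Cells were incubated with compound for 24 h over an eight-point concentration range. Secreted IFN-α was measured to build dose-response curves. MEC was taken as the lowest concentration giving cytokine levels ≥3-fold over untreated control cultures.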

The next data set is filed under the species Homo sapiens. The experiment in a line: Selectivity ratio of MEC for TLR8-mediated TNFalpha production in human PBMC to MEC for TLR7-mediated IFNalpha production in human PBMC. The gist of the method:
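Cryopreserved human PBMCs came from leukapheresis of a single healthy donor selected as a consistent responder. Cells were incubated with compound for 24 h over an eight-point concentration range, and cytokine release was measured. MEC is the lowest concentration giving cytokine levels at least 3-fold above untreated cultures, determined per cytokine.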

Data set [2] in a line: Lipophilicity, log D of the compound. Conditions: octanol/water. Format: physicochemical.

Consider `CCCCOc1nc(N)c2c(n1)N(Cc1cccc(CN3CCCC3)c1)CCC(=O)N2`, for which the MEC in data set [1] is over 10000 nM.

Regarding `CCCCOc1nc(N)c2c(n1)N(C)C(Cc1ccc(CN3CCCC3)cc1)C(=O)N2` (configuration not stated), the MEC in data set [1] was 1000 nM. Also, the Ratio in the data set listed under Homo sapiens was 10.

In the case of `Nc1nc(OCC2CCCCC2)nc2c1NC(=O)CN2Cc1cccc(CN2CCCC2)c1`, in data set [1], the MEC came out at 3000 nM. In addition, the Ratio in the data set listed under Homo sapiens came to 3.3.

As to `CCCCOc1nc(N)c2c(n1)N(Cc1ccc(-c3cccc(CN4CCCC4)c3)cc1)CC(=O)N2`, the MEC in data set [1] came to 3 nM. For the same compound, the Ratio in the data set filed under Homo sapiens was determined as 10.

Consider `CCCCOc1cc2c(c(N)n1)NC(=O)CN2Cc1cccc(CN2CCCC2)c1`, for which the MEC in data set [1] was 300 nM. Further, the Ratio in the data set listed under Homo sapiens was determined as 10.

On to `COCCOc1cc2c(c(N)n1)NC(=O)CN2Cc1ccc(CN2CCCC2)cc1`, for which the MEC in data set [1] was found to be 0.32 nM. The Ratio in the data set filed under Homo sapiens was 10.

Regarding `Nc1nc(OCc2ccccc2)nc2c1NC(=O)CN2Cc1cccc(CN2CCCC2)c1`, the MEC in data set [1] is 3000 nM. Also, in the data set filed under Homo sapiens, the Ratio is 3.3.

In the case of `CCCCOc1nc(N)c2c(n1)N(Cc1ccccc1)CC(=O)N2`, the Ratio in the data set listed under Homo sapiens was 0.3.

As for `Nc1nc(OCC2CCOCC2)nc2c1NC(=O)CN2Cc1cccc(CN2CCCC2)c1`, the MEC in data set [1] was determined as 10 nM. Further, the Ratio in the data set filed under Homo sapiens is 100.

Regarding `CCCCSc1nc(N)c2c(n1)N(Cc1cccc(CN3CCCC3)c1)CC(=O)N2`, the MEC in data set [1] turned out to be 100 nM. The Ratio in the data set filed under Homo sapiens worked out at 30.

For the compound `CCCCNc1nc(N)c2[nH]c(=O)c(=O)n(Cc3cccc(CN4CCCC4)c3)c2n1`, the MEC in data set [1] was determined as 3 nM. For the same compound, in the data set filed under Homo sapiens, the Ratio was determined as 30.

Take `CCCN(C)C(=O)c1nc(N)c2[nH]c(=O)c(=O)n(Cc3cccc(CN4CCCC4)c3)c2n1`: the MEC in data set [1] was determined as 1000 nM. Also, the Ratio in the data set listed under Homo sapiens turned out to be 10.

Consider `CCCCOc1nc(N)c2c(n1)N(C)C(Cc1cccc(CN3CCCC3)c1)C(=O)N2` (configuration not stated), for which, in data set [1], the MEC was found to be 320 nM. Moreover, in the data set filed under Homo sapiens, the Ratio is 30.

On to `CCCCOc1cc2c([nH]c(=O)c(=O)n2Cc2cccc(CN3CCCC3)c2)c(N)n1`, for which the MEC in data set [1] was determined as 30 nM. Further, in the data set listed under Homo sapiens, the Ratio came to 10.

Regarding `CC(C)COc1nc(N)c2c(n1)N(Cc1cccc(CN3CCCC3)c1)CC(=O)N2`, in data set [1], the MEC came out at 10000 nM. In the data set listed under Homo sapiens, the Ratio worked out at 0.

As to `CCCCCc1nc(N)c2c(n1)N(Cc1cccc(CN3CCCC3)c1)CC(=O)N2`, in data set [1], the MEC was determined as 320 nM. In addition, the Ratio in the data set filed under Homo sapiens is 30.

For the compound `CCCCNc1nc(N)c2c(n1)N(Cc1cccc(CN3CCCC3)c1)CC(=O)N2`, the MEC in data set [1] came to 10 nM. Also, in the data set filed under Homo sapiens, the Ratio came to 1000.

`CCCCOc1nc(N)c2c(n1)N(Cc1ccc(CCCN3CCCC3)nc1)CC(=O)N2`: the MEC in data set [1] is 3 nM. Besides, the Ratio in the data set listed under Homo sapiens came to 30.

In the case of `CCC[C@H](C)Oc1nc(N)c2c(n1)N(Cc1cccc(CN3CCCC3)c1)CC(=O)N2`, the MEC in data set [1] turned out to be 3 nM. Also, the Ratio in the data set listed under Homo sapiens came out at 33.

With `CCCCOc1nc(N)c2c(n1)N(Cc1ccc(-c3ccc(CN4CCCC4)cc3)cc1)CC(=O)N2`, in data set [1], the MEC came out at 3 nM. The Ratio in the data set listed under Homo sapiens amounted to 3.3.

For the compound `CCCCOc1cc2c([nH]c(=O)c(=O)n2Cc2ccc(-c3ccc(CN4CCCC4)cc3)cc2)c(N)n1`, the MEC in data set [1] came to 10 nM. Moreover, the Ratio in the data set filed under Homo sapiens was 3.

On to `COCCNc1nc(N)c2c(n1)N(Cc1cccc(CN3CCCC3)c1)CC(=O)N2`, for which the MEC in data set [1] was 1000 nM. Also, in the data set filed under Homo sapiens, the Ratio was determined as 10.

For the compound `CCCCOc1nc(N)c2c(n1)N(Cc1cccc(CN3CCCC3)c1)C(C)C(=O)N2` (configuration not stated), the MEC in data set [1] was 300 nM. The Ratio in the data set listed under Homo sapiens was 30.

Turning to `COCCOc1nc(N)c2c(n1)N(Cc1cccc(CN3CCCC3)c1)CC(=O)N2`, in data set [1], the MEC came to 10 nM. Besides, the Ratio in the data set listed under Homo sapiens is 1000. In data set [2], this compound yielded a logD of 1.

As to `CCCCOc1cc2c([nH]c(=O)c(=O)n2Cc2ccc(CN3CCCC3)cc2)c(N)n1`, the MEC in data set [1] came to 3 nM. In addition, the Ratio in the data set listed under Homo sapiens turned out to be 3.

For the compound `COCCOc1nc(N)c2[nH]c(=O)c(=O)n(Cc3cccc(CN4CCCC4)c3)c2n1`, the MEC in data set [1] was found to be 100 nM. Besides, in the data set listed under Homo sapiens, the Ratio turned out to be 3.

With `CCCCOc1nc(N)c2c(n1)N(Cc1ccc3c(c1)CCN(C(C)C)C3)CC(=O)N2`, the MEC in data set [1] is 3 nM. Also, the Ratio in the data set listed under Homo sapiens was determined as 10.

For the compound `CCCCOc1nc(N)c2[nH]c(=O)n(Cc3cccc(CN4CCCC4)c3)c2n1`, the MEC in data set [1] is 0.03 nM.

`CCCCOc1nc(N)c2c(n1)N(Cc1cccc(CN3CCOCC3)c1)CC(=O)N2`: the MEC in data set [1] is 300 nM. In addition, in the data set listed under Homo sapiens, the Ratio stood at 3.3.

Regarding `CCCCCOc1nc(N)c2c(n1)N(Cc1cccc(CN3CCCC3)c1)CC(=O)N2`, the MEC in data set [1] turned out to be 100 nM. Further, the Ratio in the data set listed under Homo sapiens is 100.

As to `CCCCOc1nc(N)c2c(n1)N(Cc1ccc(CN3CCCC3)cc1)C(C)C(=O)N2` (configuration not stated), the MEC in data set [1] was 10 nM. In addition, the Ratio in the data set listed under Homo sapiens is 30.

As for `CCCCOc1nc(N)c2c(n1)N(Cc1ccc3c(c1)CN(C(C)C)CC3)CC(=O)N2`, the MEC in data set [1] stood at 3 nM. The Ratio in the data set listed under Homo sapiens stood at 3.

As to `CCCCOc1nc(N)c2c(n1)N(Cc1ccccc1CN1CCCC1)CC(=O)N2`, the MEC in data set [1] worked out at 100 nM. Besides, the Ratio in the data set filed under Homo sapiens is 100.

On to `CCCCOc1nc(N)c2c(n1)N(Cc1cccc(CN3CCCCC3)c1)CC(=O)N2`, for which the MEC in data set [1] is 30 nM. The Ratio in the data set filed under Homo sapiens was 3.3.

As to `CCCCOc1nc(N)c2[nH]c(=O)c(=O)n(Cc3ccc(CN4CCCC4)cc3)c2n1`, the MEC in data set [1] came to 0.32 nM. The Ratio in the data set filed under Homo sapiens was found to be 10.

For the compound `CCCCOc1nc(N)c2c(n1)N(Cc1ccc(CN3CCCC3)cc1)CC(=O)N2`, in data set [1], the MEC is 1 nM. The Ratio in the data set listed under Homo sapiens is 10.

On to `Nc1nc(OCCC2CC2)nc2c1NC(=O)CN2Cc1cccc(CN2CCCC2)c1`, for which the MEC in data set [1] was determined as 30 nM. The Ratio in the data set listed under Homo sapiens came to 10.

`CCCCOc1nc(N)c2c(n1)N(Cc1cccc(CN3CCCC3)c1)C1(CC1)C(=O)N2`: in data set [1], the MEC was determined as 1000 nM. Moreover, the Ratio in the data set listed under Homo sapiens was found to be 3.

For the compound `CCCCOc1cc2c(c(N)n1)NC(=O)CN2Cc1ccc(CN2CCCC2)cc1`, in data set [1], the MEC came out at 30 nM. Besides, in the data set listed under Homo sapiens, the Ratio amounted to 10.

Regarding `CCCCOc1nc(N)c2[nH]c(=O)c(=O)n(Cc3cccc(CN4CCCC4)c3)c2n1`, in data set [1], the MEC was 3 nM. Also, the Ratio in the data set listed under Homo sapiens was 33.

As to `CCCCOc1nc(N)c2c(n1)NC(Cc1cccc(CN3CCCC3)c1)C(=O)N2` (configuration not stated), the MEC in data set [1] was over 10000 nM.

`CCCCOc1nc(N)c2c(n1)N1Cc3cccc(CN4CCCC4)c3CC1C(=O)N2` (configuration not stated): the MEC in data set [1] was determined as 300 nM. Also, the Ratio in the data set filed under Homo sapiens worked out at 10.

For the compound `CCC(CC)COc1nc(N)c2c(n1)N(Cc1cccc(CN3CCCC3)c1)CC(=O)N2`, in data set [1], the MEC came to 10 nM. In addition, the Ratio in the data set listed under Homo sapiens was determined as 30.

`CCCCOc1cc2c([nH]c(=O)c(=O)n2Cc2ccc(-c3cccc(CN4CCCC4)c3)cc2)c(N)n1`: the MEC in data set [1] turned out to be 30 nM. In addition, the Ratio in the data set listed under Homo sapiens came out at 3.

As to `CCCN(C)C(=O)c1nc(N)c2c(n1)N(Cc1cccc(CN3CCCC3)c1)CC(=O)N2`, in data set [1], the MEC is 1000 nM. Also, the Ratio in the data set listed under Homo sapiens was found to be 10.
